Source: ChEMBL document CHEMBL1122365, “Substituted 1,4-naphthoquinones vs. the ascitic sarcoma 180 of mice” (J Med Chem, 1983)
Values after ≈ are worked out from the molar mass of the structure shown.

How the values were obtained:
[1] = Partition coefficient (logP); type: physicochemical; conditions: octanol/water
Summary of the method: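 Shake-flask method: four samples per compound (1.50–20.0 mg) each equilibrated between known volumes of 1-octanol and water. Solute concentration measured spectroscopically in the water phase; octanol-phase concentration taken by difference. Partition coefficient is the ratio of the two concentrations.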

Mus musculus [2] = assay: Maximum survival by an optimum dose at 7 mg/kg in treated to that of untreated mice; type: functional
[3] = Tested for acute toxicity which is the single dose given intraperitoneally that will kill one-half of the mice within 5 days; type: organism-based; conditions: mouse, in vivo, ip
[4] = Effective dose that would give a 25% increase in the survival time against the ascitic sarcoma 180 in mice; type: functional, Mus musculus
Summary of the method: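 Swiss mice given 10⁶ ascitic sarcoma 180 cells ip on day 0, then one ip dose of compound daily on days 1-3, with several dose levels. T/C is the mean survival of treated mice over the survival of untreated mice. ED25 is the daily dose giving T/C = 125%, interpolated or extrapolated from a semilog plot of T/C vs. log dose.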

Mus musculus [5] = assay: Maximum survival by an optimum dose at 4 mg/kg in treated to that of untreated mice; type: functional
[6] = Solubility in water was determined; type: physicochemical
Mus musculus [7] = assay: Maximum survival by an optimum dose at 80 mg/kg in treated to that of untreated mice; type: functional
Mus musculus [8] = assay: Maximum survival by an optimum dose at 3 mg/kg in treated to that of untreated mice; type: functional
Mus musculus [9] = assay: Maximum survival by an optimum dose at 20 mg/kg in treated to that of untreated mice; type: functional
Mus musculus [10] = assay: Maximum survival by an optimum dose at 100 mg/kg in treated to that of untreated mice; type: functional
Mus musculus [11] = assay: Maximum survival by an optimum dose at 60 mg/kg in treated to that of untreated mice; type: functional
Mus musculus [12] = assay: Maximum survival by an optimum dose at 6 mg/kg in treated to that of untreated mice; type: functional
Mus musculus [13] = assay: Maximum survival by an optimum dose at 25 mg/kg in treated to that of untreated mice; type: functional
Mus musculus [14] = assay: Maximum survival by an optimum dose at 30 mg/kg in treated to that of untreated mice; type: functional
[15] = Mus musculus, Sarcoma-180, read-out: ED25

| Compound | logP ([1]; read-out: logP) | Optimal dose (Mus musculus [2]) | LD50 at 120 h [3] | ED25 [4] | ED25 [4, 15] | Optimal dose (Mus musculus [5]) | solubility [6] | Optimal dose (Mus musculus [7]) | logP [1] | Optimal dose (Mus musculus [8]) | Optimal dose (Mus musculus [9]) | Optimal dose (Mus musculus [10]) | Optimal dose (Mus musculus [11]) | Optimal dose (Mus musculus [12]) | Optimal dose (Mus musculus [13]) | Optimal dose (Mus musculus [14]) |
| --- | --- | --- | --- | --- | --- | --- | --- | --- | --- | --- | --- | --- | --- | --- | --- | --- |
| CCCOC1=C(Cl)C(=O)c2ccccc2C1=O | 2.95 | 271% | 20 mg/kg | 0.01 mmol/kg | 2.45 mg/kg |  |  |  |  |  |  |  |  |  |  |  |
| CC(=O)NC1=C(Cl)C(=O)c2ccccc2C1=O | 1.42 |  | 11 mg/kg | 0.01 mmol/kg | 2.97 mg/kg | 284% | 106 µg/mL (≈ 425 µM) |  |  |  |  |  |  |  |  |  |
| O=C1C(Cl)=C(Nc2ccccc2)C(=O)c2ccccc21 |  |  | 1600 mg/kg | 0.331 mmol/kg | 94 mg/kg |  | 2.4 µg/mL (≈ 8.46 µM) | 117% | 4.04 |  |  |  |  |  |  |  |
| CCOC1=C(Cl)C(=O)c2ccccc2C1=O | 2.61 |  | 16 mg/kg | 0.008 mmol/kg | 1.97 mg/kg |  | 34.1 µg/mL (≈ 144 µM) |  |  | 230% |  |  |  |  |  |  |
| NC1=C(Cl)C(=O)c2ccccc2C1=O | 2.08 |  | 800 mg/kg | 0.123 mmol/kg | 25.5 mg/kg |  | 37.7 µg/mL (≈ 182 µM) |  |  |  | 112% |  |  |  |  |  |
| O=C1C(=O)c2ccccc2C(O)=C1C1CCCC1 | 2.69 |  | 400 mg/kg | 0.582 mmol/kg | 141 mg/kg |  | 9.5 µg/mL (≈ 39.2 µM) |  |  |  |  | 116% |  |  |  |  |
| COC1=C(Cl)C(=O)c2ccccc2C1=O | 2.15 |  | 14 mg/kg | 0.011 mmol/kg | 2.49 mg/kg | 315% | 39.3 µg/mL (≈ 177 µM) |  |  |  |  |  |  |  |  |  |
| COC1=CC(=O)c2ccccc2C1=O [2-Methoxy-1,4-naphthoquinone] | 1.59 |  | 320 mg/kg | 0.262 mmol/kg | 49.3 mg/kg |  | 31.3 µg/mL (≈ 166 µM) |  |  |  |  |  | 154% |  |  |  |
| O=C1C(Cl)=C(Cl)C(=O)c2ccccc21 [Dichlon] | 3.16 |  |  | 0.022 mmol/kg | 4.89 mg/kg |  |  |  |  |  |  |  |  | 189% |  |  |
| O=C1C=C(O)C(=O)c2ccccc21 [LAWSONE] | 1.07 |  | 100 mg/kg | 0.19 mmol/kg | 33 mg/kg |  | 255 µg/mL (≈ 1460 µM) |  |  |  |  |  |  |  | 104% |  |
| CC1=CC(=O)c2ccccc2C1=O [MENADIONE] | 2.25 |  | 150 mg/kg | 0.174 mmol/kg | 30 mg/kg |  | 10.6 µg/mL (≈ 61.6 µM) |  |  |  |  |  |  |  |  | 126% |
| O=C1C=CC(=O)c2ccccc21 [NAPHTHOQUINONE] | 1.74 |  | 5.5 mg/kg | 0.012 mmol/kg | 1.9 mg/kg |  | 89.4 µg/mL (≈ 565 µM) |  |  | 347% |  |  |  |  |  |  |
